The source of these data is ChEMBL document CHEMBL5653631, “A Potent and Selective ULK1 Inhibitor Suppresses Autophagy and Sensitizes Cancer Cells to Nutrient Stress” (iScience, 2018).

The target of test [1] is T1, Serine/threonine-protein kinase Chk1 (Homo sapiens) (UniProt O14757).
T1 sequence (whole entry): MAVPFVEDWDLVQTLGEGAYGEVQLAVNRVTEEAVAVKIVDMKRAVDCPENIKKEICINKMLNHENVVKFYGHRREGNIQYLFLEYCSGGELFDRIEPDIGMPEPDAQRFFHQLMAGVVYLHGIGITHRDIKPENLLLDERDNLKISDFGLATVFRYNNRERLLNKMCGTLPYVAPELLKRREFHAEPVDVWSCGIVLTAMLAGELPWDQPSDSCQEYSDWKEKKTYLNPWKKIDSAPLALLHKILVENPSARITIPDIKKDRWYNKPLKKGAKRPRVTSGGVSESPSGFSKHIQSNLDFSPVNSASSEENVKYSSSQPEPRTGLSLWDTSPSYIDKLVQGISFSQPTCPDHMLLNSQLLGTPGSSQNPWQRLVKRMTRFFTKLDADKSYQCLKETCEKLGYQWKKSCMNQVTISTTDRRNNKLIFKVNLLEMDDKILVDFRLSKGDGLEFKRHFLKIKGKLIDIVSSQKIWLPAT
The experiment in a line: Inhibition of human recombinant CHK1 at 40 nM in presence of ATP by radiometric assay relative to control.

Test [2] deals with T2, Ephrin type-B receptor 4 (Homo sapiens) (UniProt P54760).
T2 sequence (whole entry): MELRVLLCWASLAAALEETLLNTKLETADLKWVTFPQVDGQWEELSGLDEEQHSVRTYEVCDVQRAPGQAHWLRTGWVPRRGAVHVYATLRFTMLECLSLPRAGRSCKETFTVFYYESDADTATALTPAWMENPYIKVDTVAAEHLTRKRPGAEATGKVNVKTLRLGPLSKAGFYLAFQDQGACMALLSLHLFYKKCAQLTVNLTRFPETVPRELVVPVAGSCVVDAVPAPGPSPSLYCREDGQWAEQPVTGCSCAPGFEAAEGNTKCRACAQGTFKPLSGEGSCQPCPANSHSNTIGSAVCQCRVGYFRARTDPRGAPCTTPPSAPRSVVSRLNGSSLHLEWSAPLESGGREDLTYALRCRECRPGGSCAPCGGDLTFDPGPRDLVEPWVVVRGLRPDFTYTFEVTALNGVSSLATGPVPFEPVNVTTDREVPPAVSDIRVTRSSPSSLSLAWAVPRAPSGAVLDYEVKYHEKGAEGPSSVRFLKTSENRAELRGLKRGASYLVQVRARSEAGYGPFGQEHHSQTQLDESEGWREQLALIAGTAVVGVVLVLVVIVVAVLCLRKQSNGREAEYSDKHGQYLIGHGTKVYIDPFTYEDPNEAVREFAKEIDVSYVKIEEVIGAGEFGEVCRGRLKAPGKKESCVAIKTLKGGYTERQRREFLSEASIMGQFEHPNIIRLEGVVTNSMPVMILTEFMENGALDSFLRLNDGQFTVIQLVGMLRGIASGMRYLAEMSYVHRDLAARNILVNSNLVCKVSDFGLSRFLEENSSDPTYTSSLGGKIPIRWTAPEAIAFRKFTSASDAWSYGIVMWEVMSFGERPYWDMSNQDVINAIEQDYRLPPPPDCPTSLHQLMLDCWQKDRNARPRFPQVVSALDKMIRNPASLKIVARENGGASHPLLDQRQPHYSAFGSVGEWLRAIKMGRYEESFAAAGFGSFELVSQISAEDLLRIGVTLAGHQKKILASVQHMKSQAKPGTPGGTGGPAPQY
The experiment in a line: Inhibition of human recombinant EphB4 at 40 nM in presence of ATP by radiometric assay relative to control.

Test [3] addresses Platelet-derived growth factor receptor alpha (Homo sapiens) (UniProt P16234). Kind of test: Inhibition of human recombinant PDGFRa at 40 nM related to control ULK1.
In test [4] the target is Homeodomain-interacting protein kinase 2 (Homo sapiens) (UniProt Q9H2X6). The experiment in a line: Inhibition of human recombinant HIPK2 at 40 nM in presence of ATP by radiometric assay relative to control.
Test [5] addresses Serine/threonine-protein kinase 24 (Homo sapiens) (UniProt Q9Y6E0). The experiment in a line: Inhibition of human recombinant MST3 at 15 nM related to control ULK1.
Test [6] concerns the target Dual specificity protein kinase CLK4 (Homo sapiens) (UniProt Q9HAZ1). The experiment in a line: Inhibition of human recombinant CLK4 at 15 nM related to control ULK1.
Test [7] addresses MAP kinase-interacting serine/threonine-protein kinase 2 (Homo sapiens, UniProt Q9HBH9). Kind of test: Inhibition of human recombinant MNK2 at 15 nM in presence of ATP by radiometric assay relative to control.
For test [8], the target named is Eukaryotic translation initiation factor 2-alpha kinase 1 (Homo sapiens) (UniProt Q9BQI3). The experiment in a line: Inhibition of human recombinant HRI at 15 nM related to control ULK1.
The target in test [9] is BDNF/NT-3 growth factors receptor (Homo sapiens) (UniProt Q16620). Kind of test: Inhibition of human recombinant TRKB at 15 nM related to control ULK1.
For test [10], the target named is T3, Serine/threonine-protein kinase BRSK2 (Homo sapiens) (UniProt Q8IWQ3).
T3 sequence (whole entry): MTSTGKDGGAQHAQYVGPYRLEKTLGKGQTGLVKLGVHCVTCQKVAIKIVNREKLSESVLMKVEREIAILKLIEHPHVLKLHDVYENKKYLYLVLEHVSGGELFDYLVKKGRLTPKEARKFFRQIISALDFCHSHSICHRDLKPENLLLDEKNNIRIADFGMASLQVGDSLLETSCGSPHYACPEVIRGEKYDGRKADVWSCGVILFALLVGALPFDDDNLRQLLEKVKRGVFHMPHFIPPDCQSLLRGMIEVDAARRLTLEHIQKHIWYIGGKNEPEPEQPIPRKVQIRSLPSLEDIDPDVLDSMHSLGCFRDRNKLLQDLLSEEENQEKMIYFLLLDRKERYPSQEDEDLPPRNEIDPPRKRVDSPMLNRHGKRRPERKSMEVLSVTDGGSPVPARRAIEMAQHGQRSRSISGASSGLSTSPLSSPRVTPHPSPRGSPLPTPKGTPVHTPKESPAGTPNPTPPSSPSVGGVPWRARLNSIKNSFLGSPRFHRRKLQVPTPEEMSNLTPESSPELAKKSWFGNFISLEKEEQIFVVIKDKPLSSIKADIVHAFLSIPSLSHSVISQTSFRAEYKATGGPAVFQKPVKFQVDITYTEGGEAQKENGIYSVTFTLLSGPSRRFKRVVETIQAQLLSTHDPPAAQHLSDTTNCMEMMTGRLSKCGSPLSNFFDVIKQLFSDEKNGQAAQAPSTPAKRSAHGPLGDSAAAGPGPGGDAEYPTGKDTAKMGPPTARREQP
The experiment in a line: Inhibition of human recombinant BRSK2 at 15 nM in presence of ATP by radiometric assay relative to control. Put shortly: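 Recombinant human kinase panel (327 kinases) run as radiometric activity assays, each kinase in duplicate at one compound concentration. Activity remaining expressed relative to vehicle control; percent inhibition taken as 100% minus % activity remaining.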

Test [11] has as its target Protein kinase C theta type (Homo sapiens) (UniProt Q04759). Kind of test: Inhibition of human recombinant PKCt at 15 nM related to control ULK1.

Sequence of Serine/threonine-protein kinase 24 (Homo sapiens) (Q9Y6E0 whole entry, looked up): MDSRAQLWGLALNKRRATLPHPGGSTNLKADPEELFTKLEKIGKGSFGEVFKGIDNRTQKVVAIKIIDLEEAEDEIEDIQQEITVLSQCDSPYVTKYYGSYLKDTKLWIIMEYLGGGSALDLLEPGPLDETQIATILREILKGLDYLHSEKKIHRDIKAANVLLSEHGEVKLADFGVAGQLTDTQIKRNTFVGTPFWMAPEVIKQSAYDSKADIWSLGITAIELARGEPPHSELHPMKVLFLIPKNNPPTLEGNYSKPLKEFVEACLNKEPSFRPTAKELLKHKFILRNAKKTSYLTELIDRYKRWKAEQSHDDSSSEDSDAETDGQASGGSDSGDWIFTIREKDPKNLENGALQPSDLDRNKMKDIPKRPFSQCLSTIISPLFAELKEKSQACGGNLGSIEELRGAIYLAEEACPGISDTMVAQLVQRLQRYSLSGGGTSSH
Sequence of Eukaryotic translation initiation factor 2-alpha kinase 1 (Homo sapiens) (Q9BQI3 whole entry): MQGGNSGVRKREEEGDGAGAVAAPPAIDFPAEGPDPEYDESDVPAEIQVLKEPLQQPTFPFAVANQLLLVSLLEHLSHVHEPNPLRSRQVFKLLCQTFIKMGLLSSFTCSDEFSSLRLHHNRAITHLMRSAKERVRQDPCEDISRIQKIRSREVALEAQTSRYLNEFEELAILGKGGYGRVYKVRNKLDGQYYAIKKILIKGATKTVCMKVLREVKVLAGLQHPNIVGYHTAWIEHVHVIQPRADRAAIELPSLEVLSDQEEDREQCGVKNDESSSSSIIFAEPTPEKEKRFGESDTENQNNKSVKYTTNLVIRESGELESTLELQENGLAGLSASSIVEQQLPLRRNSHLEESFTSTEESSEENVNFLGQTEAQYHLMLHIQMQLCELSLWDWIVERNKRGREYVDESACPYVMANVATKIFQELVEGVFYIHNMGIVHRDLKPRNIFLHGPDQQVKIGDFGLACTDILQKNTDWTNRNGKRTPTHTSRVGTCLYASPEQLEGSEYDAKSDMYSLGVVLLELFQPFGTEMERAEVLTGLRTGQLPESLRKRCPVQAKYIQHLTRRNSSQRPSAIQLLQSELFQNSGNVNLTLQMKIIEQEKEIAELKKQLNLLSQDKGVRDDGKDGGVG
Sequence of Homeodomain-interacting protein kinase 2 (Homo sapiens) (Q9H2X6 whole entry, looked up): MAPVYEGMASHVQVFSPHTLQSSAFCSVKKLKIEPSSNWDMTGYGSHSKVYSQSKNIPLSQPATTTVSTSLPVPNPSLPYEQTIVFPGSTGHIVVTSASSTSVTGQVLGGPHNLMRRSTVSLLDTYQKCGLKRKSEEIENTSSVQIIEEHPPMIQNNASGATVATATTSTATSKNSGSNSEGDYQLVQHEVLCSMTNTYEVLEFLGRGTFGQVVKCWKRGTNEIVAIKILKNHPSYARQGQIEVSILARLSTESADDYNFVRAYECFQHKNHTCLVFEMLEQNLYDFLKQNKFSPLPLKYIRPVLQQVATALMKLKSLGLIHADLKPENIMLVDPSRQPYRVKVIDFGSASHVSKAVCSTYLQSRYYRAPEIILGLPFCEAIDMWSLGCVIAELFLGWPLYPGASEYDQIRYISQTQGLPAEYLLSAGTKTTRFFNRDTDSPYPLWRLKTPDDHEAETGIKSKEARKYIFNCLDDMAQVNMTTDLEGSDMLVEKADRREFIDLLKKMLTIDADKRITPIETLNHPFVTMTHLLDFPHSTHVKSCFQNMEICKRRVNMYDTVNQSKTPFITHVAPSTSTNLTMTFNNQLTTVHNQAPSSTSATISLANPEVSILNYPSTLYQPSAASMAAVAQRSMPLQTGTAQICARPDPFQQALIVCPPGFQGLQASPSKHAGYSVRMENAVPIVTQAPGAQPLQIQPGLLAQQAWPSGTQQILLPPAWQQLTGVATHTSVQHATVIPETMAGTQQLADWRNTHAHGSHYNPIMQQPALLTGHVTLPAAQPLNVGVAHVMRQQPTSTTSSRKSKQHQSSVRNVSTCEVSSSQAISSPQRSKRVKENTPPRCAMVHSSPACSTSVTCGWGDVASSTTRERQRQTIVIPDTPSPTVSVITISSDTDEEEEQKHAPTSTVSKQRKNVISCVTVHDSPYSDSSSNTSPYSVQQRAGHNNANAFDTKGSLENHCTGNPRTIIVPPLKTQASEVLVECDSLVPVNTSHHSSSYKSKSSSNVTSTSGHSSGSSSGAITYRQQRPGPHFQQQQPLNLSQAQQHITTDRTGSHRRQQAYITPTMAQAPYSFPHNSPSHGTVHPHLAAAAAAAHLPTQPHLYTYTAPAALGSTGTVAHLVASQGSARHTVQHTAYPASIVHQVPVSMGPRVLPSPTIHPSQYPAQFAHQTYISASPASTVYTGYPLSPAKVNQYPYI
Sequence of Platelet-derived growth factor receptor alpha (Homo sapiens) (P16234 whole entry): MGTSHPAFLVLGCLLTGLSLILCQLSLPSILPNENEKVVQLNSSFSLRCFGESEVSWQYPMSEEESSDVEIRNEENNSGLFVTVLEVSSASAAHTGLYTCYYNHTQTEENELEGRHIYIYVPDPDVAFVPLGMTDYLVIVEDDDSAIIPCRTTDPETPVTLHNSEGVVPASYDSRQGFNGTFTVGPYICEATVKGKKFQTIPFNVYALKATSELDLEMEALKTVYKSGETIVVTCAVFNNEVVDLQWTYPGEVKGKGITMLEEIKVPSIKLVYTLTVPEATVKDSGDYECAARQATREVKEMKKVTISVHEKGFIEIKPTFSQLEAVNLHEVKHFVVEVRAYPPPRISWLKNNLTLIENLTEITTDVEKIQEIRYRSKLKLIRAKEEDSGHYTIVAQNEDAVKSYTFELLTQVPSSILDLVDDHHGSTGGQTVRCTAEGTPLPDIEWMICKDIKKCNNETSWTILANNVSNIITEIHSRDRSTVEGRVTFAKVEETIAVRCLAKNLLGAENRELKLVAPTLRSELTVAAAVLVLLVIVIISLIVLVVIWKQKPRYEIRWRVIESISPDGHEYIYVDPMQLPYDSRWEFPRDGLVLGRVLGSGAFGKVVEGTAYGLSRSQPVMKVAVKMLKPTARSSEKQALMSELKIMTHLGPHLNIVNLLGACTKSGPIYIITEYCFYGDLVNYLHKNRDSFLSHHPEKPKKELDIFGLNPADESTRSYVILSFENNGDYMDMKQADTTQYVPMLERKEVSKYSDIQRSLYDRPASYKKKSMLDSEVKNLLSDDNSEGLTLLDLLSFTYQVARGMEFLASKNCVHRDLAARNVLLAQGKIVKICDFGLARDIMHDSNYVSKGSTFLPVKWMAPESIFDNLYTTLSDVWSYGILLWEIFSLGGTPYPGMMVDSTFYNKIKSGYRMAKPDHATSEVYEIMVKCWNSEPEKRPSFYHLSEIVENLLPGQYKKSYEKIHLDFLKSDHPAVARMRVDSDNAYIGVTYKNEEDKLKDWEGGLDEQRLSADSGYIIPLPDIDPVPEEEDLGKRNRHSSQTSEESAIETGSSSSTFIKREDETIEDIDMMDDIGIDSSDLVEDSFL
Sequence of MAP kinase-interacting serine/threonine-protein kinase 2 (Q9HBH9 whole entry, looked up): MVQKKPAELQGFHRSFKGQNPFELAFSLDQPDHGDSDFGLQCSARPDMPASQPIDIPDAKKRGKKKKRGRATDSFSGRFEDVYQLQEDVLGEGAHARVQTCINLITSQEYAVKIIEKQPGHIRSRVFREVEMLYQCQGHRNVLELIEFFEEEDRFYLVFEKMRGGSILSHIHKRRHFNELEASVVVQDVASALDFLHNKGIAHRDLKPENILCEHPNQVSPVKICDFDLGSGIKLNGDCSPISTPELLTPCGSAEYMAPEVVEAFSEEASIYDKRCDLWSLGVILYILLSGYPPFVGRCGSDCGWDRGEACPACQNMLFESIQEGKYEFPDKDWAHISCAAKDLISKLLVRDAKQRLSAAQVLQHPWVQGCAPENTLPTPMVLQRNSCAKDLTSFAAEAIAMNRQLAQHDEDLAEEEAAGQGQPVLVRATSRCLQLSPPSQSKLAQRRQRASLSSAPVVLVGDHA
Sequence of Protein kinase C theta type (Homo sapiens) (Q04759 whole entry, looked up): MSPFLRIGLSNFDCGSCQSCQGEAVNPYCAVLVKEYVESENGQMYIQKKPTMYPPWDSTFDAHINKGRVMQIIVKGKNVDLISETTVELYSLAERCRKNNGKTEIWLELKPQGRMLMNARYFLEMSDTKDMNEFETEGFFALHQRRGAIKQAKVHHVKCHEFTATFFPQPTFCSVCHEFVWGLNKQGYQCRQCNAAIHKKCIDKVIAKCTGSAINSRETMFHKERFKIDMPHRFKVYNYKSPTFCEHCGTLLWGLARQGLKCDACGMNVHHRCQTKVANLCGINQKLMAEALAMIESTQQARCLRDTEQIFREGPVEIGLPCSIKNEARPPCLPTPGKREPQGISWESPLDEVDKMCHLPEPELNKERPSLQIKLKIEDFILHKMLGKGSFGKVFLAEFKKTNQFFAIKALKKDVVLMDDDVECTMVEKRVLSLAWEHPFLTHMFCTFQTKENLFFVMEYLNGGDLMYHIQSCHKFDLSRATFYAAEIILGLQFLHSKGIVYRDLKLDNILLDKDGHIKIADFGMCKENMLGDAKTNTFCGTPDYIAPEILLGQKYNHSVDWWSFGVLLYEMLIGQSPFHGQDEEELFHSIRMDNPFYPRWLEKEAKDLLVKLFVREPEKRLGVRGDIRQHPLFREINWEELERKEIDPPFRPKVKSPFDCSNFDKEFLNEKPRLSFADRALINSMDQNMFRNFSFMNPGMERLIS
Sequence of Dual specificity protein kinase CLK4 (Homo sapiens) (Q9HAZ1 whole entry, looked up): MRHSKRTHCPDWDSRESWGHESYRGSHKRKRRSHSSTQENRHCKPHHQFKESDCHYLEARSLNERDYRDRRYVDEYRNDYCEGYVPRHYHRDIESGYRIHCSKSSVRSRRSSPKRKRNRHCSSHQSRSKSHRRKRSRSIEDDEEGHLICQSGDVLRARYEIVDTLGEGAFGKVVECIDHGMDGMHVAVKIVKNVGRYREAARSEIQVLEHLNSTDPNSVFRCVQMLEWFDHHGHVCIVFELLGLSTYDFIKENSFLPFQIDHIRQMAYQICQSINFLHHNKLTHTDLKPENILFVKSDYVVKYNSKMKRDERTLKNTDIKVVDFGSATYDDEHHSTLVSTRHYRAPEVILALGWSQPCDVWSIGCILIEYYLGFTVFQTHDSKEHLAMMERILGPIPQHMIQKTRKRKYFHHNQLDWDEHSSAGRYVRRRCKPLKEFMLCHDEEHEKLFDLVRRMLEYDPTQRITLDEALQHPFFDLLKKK

For orientation: inhibition means the percentage by which the read-out fell short of the control. As for `O=C(N[C@@H](C1CC1)C(F)(F)F)c1cc(-c2cnn3cc(-c4ccc(F)cc4)cnc23)cs1`, the inhibition in test [1], in test [2] and in test [4] was 0% in each case. For the same molecule, the fold change (FC) in test [3] stood at 0.
Regarding `CC(C)[C@H](NC(=O)c1cc(-c2cnn3cc(-c4ccc(OCCN5CCCCC5)cc4)cnc23)cs1)C(F)(F)F`, the fold change (FC) is 0 in test [5]; 0.94 in test [6]; 0 in test [8]; 0 in test [9]; 0 in test [11]. The inhibition in test [7] was determined as 26%; in [10], 25%.
